Reference: ChEMBL document CHEMBL4602675, “The Marine Natural Product Manzamine A Inhibits Cervical Cancer by Targeting the SIX1 Protein” (J Nat Prod, 2020)
Active and inactive are the calls of the source. The calls are words filed in the database; no cut-off is given here.

Key:
SiHa [1] = assay: Antiproliferative activity against human SiHa cells assessed as reduction in cell viability after 48 hrs by CellTiter-Glo assay; assay type: functional, cell-based
How it was run: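 ATP-based luminescent viability readout. Cells were grown in DMEM with 10% FBS, 2 mM L-glutamine and penicillin-streptomycin at 37 °C, 5% CO2. 2 × 10^4 cells/well were seeded, then exposed the next day to 0–40 μM for 24, 48 or 72 h. % viability = 100 × treated/control. IC50 was fitted from a sigmoid dose-response curve. Run at least three times in quadruplicate; mean ± SEM.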

SiHa [2] = assay: Cell cycle arrest in human SiHa cells assessed as accumulation at G0/G1 phase at 4 uM after 24 hrs by propidium iodide staining based flow cytometric analysis (reference value: 69.9%); assay type: functional
How it was run: (§1)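 Cells in DMEM/10% FBS at 37 °C, 5% CO2 were given 4 μM for 24, 48 or 72 h, with DMSO as control. After trypsinization they were fixed in chilled 70% ethanol on ice for 30 min, treated with RNase A (1 mg/mL) for 30 min at room temperature, and stained with PI (20 μg/mL). At least 10 000 events were read by flow cytometry to give sub-G1, G0/G1, S and G2/M fractions; mean ± SEM.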

HeLa [3] = assay: Cell cycle arrest in human HeLa cells assessed as accumulation at Sub G1 phase at 4 uM after 24 hrs by propidium iodide staining based flow cytometric analysis (reference value: 2.2%); assay type: functional; how it was run: as §1
HeLa [4] = assay: Cell cycle arrest in human HeLa cells assessed as accumulation at G0/G1 phase at 4 uM after 24 hrs by propidium iodide staining based flow cytometric analysis (reference value: 69.4%); assay type: functional; how it was run: as §1
Ca-Ski [5] = assay: Cell cycle arrest in human CaSki cells assessed as accumulation at G0/G1 phase at 4 uM after 24 hrs by propidium iodide staining based flow cytometric analysis (reference value: 56%); assay type: functional; how it was run: as §1
C-33-A [6] = assay: Induction of apoptosis in human C33A cells assessed as late apoptotic cells at 4 uM after 48 hrs by Annexin V-FITC/PI double staining based flow cytometric analysis (reference value: 2.5%); assay type: functional
C-33-A [7] = assay: Induction of apoptosis in human C33A cells assessed as necrotic cells at 4 uM after 48 hrs by Annexin V-FITC/PI double staining based flow cytometric analysis (reference value: 1.9%); assay type: functional
SiHa [8] = assay: Induction of apoptosis in human SiHa cells assessed as early apoptotic cells at 4 uM after 48 hrs by Annexin V-FITC/PI double staining based flow cytometric analysis (reference value: 2.4%); assay type: functional
HeLa [9] = assay: Induction of apoptosis in human HeLa cells assessed as viable cells at 4 uM after 48 hrs by Annexin V-FITC/PI double staining based flow cytometric analysis (reference value: 80.7%); assay type: functional; settings: read-out: Activity
Ca-Ski [10] = assay: Induction of apoptosis in human CaSki cells assessed as early apoptotic cells at 4 uM after 48 hrs by Annexin V-FITC/PI double staining based flow cytometric analysis (reference value: 4.4%); assay type: functional
Ca-Ski [11] = assay: Induction of apoptosis in human CaSki cells assessed as late apoptotic cells at 4 uM after 48 hrs by Annexin V-FITC/PI double staining based flow cytometric analysis (reference value: 9.1%); assay type: functional
SiHa [12] = assay: Cell cycle arrest in human SiHa cells assessed as decrease in accumulation at S phase at 4 uM incubated up to 72 hrs by propidium iodide staining based flow cytometric analysis; assay type: functional
How it was run: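 Cells in DMEM with 10% FBS, 2 mM L-glutamine, pen-strep, 37 °C, 5% CO2; seeded and left overnight, then treated at 4 μM with DMSO as control. Harvested by trypsin at 24, 48 or 72 h, fixed in chilled 70% ethanol 30 min on ice, RNase A (1 mg/mL) 30 min at room temperature, PI (20 μg/mL). Flow cytometry, ≥10 000 events, G0/G1, S, G2/M fractions; mean ± SEM.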

[13] = molecular target: Protein E6 (Human papillomavirus 16) (UniProt P03126); assay: Inhibition of Human papillomavirus type16 derived E6 in human SiHa cells assessed as increase in p21 protein expression at 2 to 4 uM after 48 hrs by Western blot analysis; assay type: cell-based
Sequence of Protein E6 (Human papillomavirus 16) (P03126 whole entry): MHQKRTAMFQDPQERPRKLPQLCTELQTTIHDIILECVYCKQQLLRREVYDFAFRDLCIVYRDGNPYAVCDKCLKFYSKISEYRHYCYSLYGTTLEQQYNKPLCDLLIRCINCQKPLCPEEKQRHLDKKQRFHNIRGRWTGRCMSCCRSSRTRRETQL
How it was run: (§2)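 Cells were seeded at 1 × 10^6 per 100 mm dish and treated next day with 2 or 4 μM for 48 h. They were trypsinised, PBS-washed and lysed in RIPA with protease inhibitors. Equal protein was run on SDS-PAGE and transferred to PVDF. Primary antibodies were used at 1:500, with BSA 3% for blocking and antibodies for CK2α, Rb and pRb, otherwise 5% milk in TBST. HRP secondary at 1:2000, chemiluminescence detection.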

[14] = molecular target: T1, Protein E7 (Human papillomavirus 16) (UniProt P03129); assay: Inhibition of Human papillomavirus type16 derived E7 in human SiHa cells assessed as decrease in cyclin-D1 protein expression at 2 to 4 uM after 48 hrs by Western blot analysis; assay type: cell-based; how it was run: as §2
T1 sequence (whole entry): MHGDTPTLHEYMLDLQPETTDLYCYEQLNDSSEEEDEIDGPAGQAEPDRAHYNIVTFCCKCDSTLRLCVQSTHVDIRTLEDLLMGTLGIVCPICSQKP

[15] = molecular target: T1, Protein E7 (Human papillomavirus 16); assay: Inhibition of Human papillomavirus type16 derived E7 in human CaSki cells assessed as decrease in phosphorylation of Rb at 2 to 4 uM after 48 hrs by Western blot analysis; assay type: cell-based; settings: Ca-Ski; how it was run: as §2
C-33-A [16] = assay: Cell cycle arrest in human C33A cells assessed as increase in p21 protein expression at 2 to 4 uM after 48 hr by Western lot analysis; assay type: functional, cell-based
How it was run: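 Western blot. 1 × 10^6 cells were seeded per 100 mm dish and exposed the next day to 2 or 4 μM for 48 h. Cells were trypsinized and lysed in RIPA buffer with protease inhibitors. Equal protein was run on SDS-PAGE and transferred to PVDF, which was blocked in 5% milk/TBST. Anti-p53 and anti-p21 (also GAPDH) were used at 1:500 and HRP secondary at 1:2000; chemiluminescent detection.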

[17] = molecular target: T2, Homeobox protein SIX1 (Homo sapiens) (UniProt Q15475); assay: Potency index, ratio for inhibition activity of apigenin to test compound for inhibition of SIX1 in human HeLa cells after 48 hrs by Western blot analysis; assay type: cell-based
T2 sequence (whole entry): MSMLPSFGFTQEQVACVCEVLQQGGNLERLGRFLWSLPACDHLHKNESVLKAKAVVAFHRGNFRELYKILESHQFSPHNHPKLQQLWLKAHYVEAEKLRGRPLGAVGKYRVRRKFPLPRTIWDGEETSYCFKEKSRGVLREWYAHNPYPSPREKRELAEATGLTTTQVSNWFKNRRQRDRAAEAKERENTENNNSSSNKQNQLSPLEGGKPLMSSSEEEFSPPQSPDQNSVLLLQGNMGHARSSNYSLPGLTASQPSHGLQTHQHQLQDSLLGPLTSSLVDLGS
How it was run: (§3)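 Cells plated at 1 × 10^6 per 100 mm dish and treated next day for 48 h with test compound (2 or 4 μM) or apigenin (10, 20 or 40 μM). RIPA lysates with protease inhibitors; equal protein loaded for SDS-PAGE, then PVDF transfer. Blocked in 5% milk/TBST (3% BSA for CK2α); anti-SIX1 or anti-CK2α 1:500, HRP secondary 1:2000; chemiluminescent detection.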

[18] = molecular target: T2, Homeobox protein SIX1 (Homo sapiens); assay: Potency index, ratio for inhibition activity of apigenin to test compound for inhibition of SIX1 in human CaSki cells after 48 hrs by Western blot analysis; assay type: cell-based; settings: Ca-Ski; how it was run: as §3

## O[C@]12C=C(c3nccc4c3[nH]c3ccccc34)[C@@H]3CCN(CCCC/C=C\CC1)C[C@@]31C[C@@H]3/C=C\CCCCN3[C@H]12 [MANZAMINE A]
SiHa [1]
  IC50: 9.9 µM
SiHa [2]
  Activity: 85.3%
HeLa [3]
  Activity: 2.1%
HeLa [4]
  Activity: 74.7%
Ca-Ski [5]
  Activity: 77.6%
C-33-A [6]
  Activity: 15.7%
C-33-A [7]
  Activity: 11.1%
SiHa [8]
  Activity: 27%
HeLa [9]
  viability at 4 µM: 24.1%
Ca-Ski [10]
  Activity: 13.4%
Ca-Ski [11]
  Activity: 7.8%
SiHa [12]
  Activity: Active
[13]
  inhibition: Active
[14]
  inhibition: Active
[15]
  inhibition: Active
C-33-A [16]
  Activity: inactive
[17]
  Ratio: 10
[18]
  Ratio: 10
